In ChEMBL document CHEMBL3627597, “Synthesis of Fluorine-Containing Phosphodiesterase 10A (PDE10A) Inhibitors and the In Vivo Evaluation of F-18 Labeled PDE10A PET Tracers in Rodent and Nonhuman Primate” (J Med Chem, 2015):

Key:
[1] = system: Caudate; assay: Drug uptake in cynomolgus monkey caudate at 185 to 259 MBq, iv measured over 180 mins by micro PET image analysis; assay type: ADME, organism-based, Macaca fascicularis, Caudate nucleus; conditions: in vivo, 3 h
Summary of the method: (§1)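 Adult male cynomolgus macaques (~4–6 kg), three studies per tracer, fasted 12 h. Induction with ketamine 10 mg/kg plus glycopyrrolate 0.13 mg/kg i.m. Transmission scans of 10 min for positioning and 45 min for attenuation correction, then a 3 h dynamic microPET emission scan after venous injection of 185 - 259 MBq. ROI time-activity curves expressed as SUV (body weight and injected dose).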

[2] = Metabolic stability in cynomolgus monkey plasma assessed as compound remaining at 185 to 259 MBq, iv measured at 15 mins by HPLC analysis; assay type: ADME, organism-based, Macaca fascicularis; conditions: read-out: Stability
Summary of the method: (§2)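 Arterial blood (~1.5 mL) drawn at 2, 15, 30, 60 and 90 min p.i. into heparinized syringes, then centrifuged to plasma. Plasma deproteinated with 2 parts ice-cold methanol. Extract run on C-18 HPLC, MeCN/0.1 M ammonium formate pH 4.5, 0.9 mL/min, UV 254 nm. 1-min fractions over 16 min were well-counted and decay-corrected; parent percentage taken from recovered activity.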

[3] = system: Kidney; assay: Biodistribution in Sprague-Dawley rat kidney at 1.48 to 2.22 MBq, iv measured at 30 mins by gamma counting analysis; assay type: ADME, organism-based; conditions: in vivo, 0.5 h
Summary of the method: (§3)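 Male Sprague-Dawley rats (250 - 400 g), tail-vein injection of 1.48 - 2.22 MBq radiotracer under 2.5% isoflurane in oxygen; n=4 per time point, euthanized at 5, 30 and 60 min p.i. Brain regions obtained by gross dissection; peripheral tissues collected. Samples weighed, gamma-counted against a diluted-injectate standard; %ID/g calculated.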

[4] = system: Nucleic Acid; assay: Ratio of drug level in striatum to cortex in Sprague-Dawley rat at 1.48 to 2.22 MBq, iv measured at 5 to 30 mins by gamma counting analysis; assay type: ADME, organism-based; conditions: in vivo
Summary of the method: (§4)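 Striatum, cerebellum and cortex obtained by gross dissection from Sprague-Dawley rats (250 - 400 g, n=4 per time point) after tail-vein injection of 1.48 - 2.22 MBq under isoflurane anesthesia. Tissues weighed and gamma-counted with an injectate standard to give %ID/g; ratios taken from striatal versus non-target uptake.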

[5] = system: Brain; assay: Biodistribution in Sprague-Dawley rat brain at 1.48 to 2.22 MBq, iv measured at 5 mins by gamma counting analysis; assay type: ADME, organism-based; conditions: in vivo; summary of the method: as §3
[6] = Metabolic stability in cynomolgus monkey plasma assessed as compound remaining at 185 to 259 MBq, iv measured at 2 mins by HPLC analysis; assay type: ADME, organism-based, Macaca fascicularis; conditions: read-out: Stability; summary of the method: as §2
[7] = system: Muscle tissue; assay: Biodistribution in Sprague-Dawley rat muscle at 1.48 to 2.22 MBq, iv measured at 5 mins by gamma counting analysis; assay type: ADME, organism-based; conditions: in vivo; summary of the method: as §3
[8] = system: Brain; assay: Biodistribution in Sprague-Dawley rat brain at 1.48 to 2.22 MBq, iv measured at 30 mins by gamma counting analysis; assay type: ADME, organism-based; conditions: in vivo, 0.5 h; summary of the method: as §3
[9] = system: Bone; assay: Biodistribution in Sprague-Dawley rat bone at 1.48 to 2.22 MBq, iv measured at 30 mins by gamma counting analysis; assay type: ADME, organism-based, Bone element; conditions: in vivo, 0.5 h; summary of the method: as §3
[10] = system: Striatum; assay: Biodistribution in Sprague-Dawley rat striatum at 1.48 to 2.22 MBq, iv measured at 30 mins by gamma counting analysis; assay type: ADME, organism-based; conditions: in vivo, 0.5 h; summary of the method: as §3
[11] = system: Liver; assay: Biodistribution in Sprague-Dawley rat liver at 1.48 to 2.22 MBq, iv measured at 60 mins by gamma counting analysis; assay type: ADME, organism-based; conditions: in vivo, 1 h; summary of the method: as §3
[12] = system: Bone; assay: Biodistribution in Sprague-Dawley rat bone at 1.48 to 2.22 MBq, iv measured at 5 mins by gamma counting analysis; assay type: ADME, organism-based, Bone element; conditions: in vivo; summary of the method: as §3
[13] = system: Nucleic Acid; assay: Ratio of drug level in striatum to cerebellum in cynomolgus monkey at 185 to 259 MBq, iv measured at 40 mins by micro PET image analysis; assay type: ADME, organism-based, Macaca fascicularis; conditions: in vivo
Summary of the method: (§5)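 Adult male cynomolgus macaques (~4–6 kg), three independent PET studies per tracer on a microPET Focus 220. Animals fasted 12 h and anesthetized with ketamine (10 mg/kg) plus glycopyrrolate (0.13 mg/kg) i.m. A 10 min positioning transmission scan and a 45 min attenuation transmission scan were run, then a 3 h dynamic emission scan after venous tracer injection. Regional TACs came from ROIs, expressed as SUV (body weight, injected dose).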

[14] = Metabolic stability in cynomolgus monkey plasma assessed as compound remaining at 185 to 259 MBq, iv measured at 30 mins by HPLC analysis; assay type: ADME, organism-based, Macaca fascicularis; conditions: read-out: Stability; summary of the method: as §2
[15] = system: Nucleic Acid; assay: Ratio of drug level in striatum to occipital in cynomolgus monkey at 185 to 259 MBq, iv measured at 40 mins by micro PET image analysis; assay type: ADME, organism-based, Macaca fascicularis; conditions: in vivo; summary of the method: as §5
[16] = system: Bone; assay: Biodistribution in Sprague-Dawley rat bone at 1.48 to 2.22 MBq, iv measured at 60 mins by gamma counting analysis; assay type: ADME, organism-based, Bone element; conditions: in vivo, 1 h; summary of the method: as §3
[17] = system: Muscle tissue; assay: Biodistribution in Sprague-Dawley rat muscle at 1.48 to 2.22 MBq, iv measured at 30 mins by gamma counting analysis; assay type: ADME, organism-based; conditions: in vivo, 0.5 h; summary of the method: as §3
[18] = Metabolic stability in cynomolgus monkey plasma assessed as compound remaining at 185 to 259 MBq, iv measured at 90 mins by HPLC analysis; assay type: ADME, organism-based, Macaca fascicularis; conditions: read-out: Stability; summary of the method: as §2
[19] = system: Rattus norvegicus; assay: Biodistribution in Sprague-Dawley rat fat tissue at 1.48 to 2.22 MBq, iv measured at 5 mins by gamma counting analysis; assay type: ADME, organism-based, Adipose tissue; conditions: in vivo; summary of the method: as §3
[20] = system: Nucleic Acid; assay: Ratio of drug level in striatum to midbrain region in cynomolgus monkey at 185 to 259 MBq, iv measured at 40 mins by micro PET image analysis; assay type: ADME, organism-based, Macaca fascicularis, Brain; conditions: in vivo; summary of the method: as §5
[21] = Metabolic stability in cynomolgus monkey plasma assessed as compound remaining at 185 to 259 MBq, iv measured at 60 mins by HPLC analysis; assay type: ADME, organism-based, Macaca fascicularis; conditions: read-out: Stability; summary of the method: as §2
[22] = system: Kidney; assay: Biodistribution in Sprague-Dawley rat kidney at 1.48 to 2.22 MBq, iv measured at 5 mins by gamma counting analysis; assay type: ADME, organism-based; conditions: in vivo; summary of the method: as §3
[23] = Ratio of drug level in striatum to cerebellum in Sprague-Dawley rat at 1.48 to 2.22 MBq, iv measured at 5 to 30 mins by gamma counting analysis; assay type: ADME, organism-based; conditions: in vivo; summary of the method: as §4
[24] = system: Liver; assay: Biodistribution in Sprague-Dawley rat liver at 1.48 to 2.22 MBq, iv measured at 5 mins by gamma counting analysis; assay type: ADME, organism-based; conditions: in vivo; summary of the method: as §3
[25] = system: Kidney; assay: Biodistribution in Sprague-Dawley rat kidney at 1.48 to 2.22 MBq, iv measured at 60 mins by gamma counting analysis; assay type: ADME, organism-based; conditions: in vivo, 1 h; summary of the method: as §3
[26] = system: Blood; assay: Biodistribution in Sprague-Dawley rat blood at 1.48 to 2.22 MBq, iv measured at 60 mins by gamma counting analysis; assay type: ADME, organism-based; conditions: in vivo, 1 h; summary of the method: as §3
[27] = system: Plasma; assay: Retention time of the compound in cynomolgus monkey plasma at 185 to 259 MBq, iv by HPLC analysis; assay type: ADME, organism-based, Macaca fascicularis; summary of the method: as §2
[28] = system: Muscle tissue; assay: Biodistribution in Sprague-Dawley rat muscle at 1.48 to 2.22 MBq, iv measured at 60 mins by gamma counting analysis; assay type: ADME, organism-based; conditions: in vivo, 1 h; summary of the method: as §3
[29] = system: Blood; assay: Biodistribution in Sprague-Dawley rat blood at 1.48 to 2.22 MBq, iv measured at 30 mins by gamma counting analysis; assay type: ADME, organism-based; conditions: in vivo, 0.5 h; summary of the method: as §3
[30] = system: Nucleic Acid; assay: Ratio of drug level in striatum to white matter in cynomolgus monkey at 185 to 259 MBq, iv measured at 40 mins by micro PET image analysis; assay type: ADME, organism-based, Macaca fascicularis; conditions: in vivo; summary of the method: as §5
[31] = system: Putamen; assay: Drug uptake in cynomolgus monkey putamen at 185 to 259 MBq, iv measured over 180 mins by micro PET image analysis; assay type: ADME, organism-based, Macaca fascicularis; conditions: in vivo, 3 h; summary of the method: as §1
[32] = system: Liver; assay: Biodistribution in Sprague-Dawley rat liver at 1.48 to 2.22 MBq, iv measured at 30 mins by gamma counting analysis; assay type: ADME, organism-based; conditions: in vivo, 0.5 h; summary of the method: as §3
[33] = system: Blood; assay: Biodistribution in Sprague-Dawley rat blood at 1.48 to 2.22 MBq, iv measured at 5 mins by gamma counting analysis; assay type: ADME, organism-based; conditions: in vivo; summary of the method: as §3
[34] = system: Rattus norvegicus; assay: Biodistribution in Sprague-Dawley rat fat tissue at 1.48 to 2.22 MBq, iv measured at 60 mins by gamma counting analysis; assay type: ADME, organism-based, Adipose tissue; conditions: in vivo, 1 h; summary of the method: as §3
[35] = system: Nucleic Acid; assay: Ratio of drug level in striatum to temporal region in cynomolgus monkey at 185 to 259 MBq, iv measured at 40 mins by micro PET image analysis; assay type: ADME, organism-based, Macaca fascicularis; conditions: in vivo; summary of the method: as §5
[36] = system: Nucleic Acid; assay: Ratio of drug level in striatum to frontal in cynomolgus monkey at 185 to 259 MBq, iv measured at 40 mins by micro PET image analysis; assay type: ADME, organism-based, Macaca fascicularis; conditions: in vivo; summary of the method: as §5
[37] = system: Rattus norvegicus; assay: Biodistribution in Sprague-Dawley rat fat tissue at 1.48 to 2.22 MBq, iv measured at 30 mins by gamma counting analysis; assay type: ADME, organism-based, Adipose tissue; conditions: in vivo, 0.5 h; summary of the method: as §3
[38] = system: Nucleic Acid; assay: Ratio of drug level in striatum to hippocampus in cynomolgus monkey at 185 to 259 MBq, iv measured at 40 mins by micro PET image analysis; assay type: ADME, organism-based, Macaca fascicularis; conditions: in vivo; summary of the method: as §5
[39] = system: Brain; assay: Biodistribution in Sprague-Dawley rat brain at 1.48 to 2.22 MBq, iv measured at 60 mins by gamma counting analysis; assay type: ADME, organism-based; conditions: in vivo, 1 h; summary of the method: as §3

SMILES	Drug uptake [3]	Ratio [4]	Drug uptake [5]	Drug uptake [7]	Drug uptake [8]	Drug uptake [9]	Drug uptake [10]	Drug uptake [11]	Drug uptake [12]	Drug uptake [16]	Drug uptake [17]	Drug uptake [19]	Drug uptake [22]	Ratio [23]	Drug uptake [24]	Drug uptake [25]	Drug uptake [26]	Drug uptake [28]	Drug uptake [29]	Drug uptake [32]	further results
Cn1cc(-c2ccncc2)c(-c2ccc(OCc3cc(OCC[18F])c4ccccc4n3)cc2)n1	1.055 % ID/g	> 2	0.118 % ID/g	0.247 % ID/g	0.078 % ID/g	0.091 % ID/g	Active	3.29 % ID/g	0.189 % ID/g	0.142 % ID/g	0.134 % ID/g	0.213 % ID/g	2.2 % ID/g	> 2	6.88 % ID/g	0.765 % ID/g	0.215 % ID/g	0.132 % ID/g	0.226 % ID/g	6.98 % ID/g	Drug uptake [1]: Active; remaining at 0.25 h [2]: 93%; remaining at 2 min [6]: 98%; Ratio [13]: > 3; remaining at 0.5 h [14]: 90%; Ratio [15]: > 3; remaining at 1.5 h [18]: 57%; Ratio [20]: > 3; remaining at 1 h [21]: 75%; Retention_time [27]: 10.5 min; Ratio [30]: > 3; Drug uptake [31]: Active; Drug uptake [33]: 0.362 % ID/g; Drug uptake [34]: 0.259 % ID/g; Ratio [35]: > 3; Ratio [36]: > 3; Drug uptake [37]: 0.302 % ID/g; Ratio [38]: > 3; Drug uptake [39]: 0.101 % ID/g
Cn1cc(-c2ccncc2)c(-c2ccc(OCc3cc(C[18F])c4ccccc4n3)cc2)n1	1.351 % ID/g	> 2	0.128 % ID/g	0.227 % ID/g	0.094 % ID/g	4.055 % ID/g	Active	3.1 % ID/g	0.421 % ID/g	5.62 % ID/g	0.174 % ID/g	0.343 % ID/g	1.799 % ID/g	> 2	10.16 % ID/g	0.573 % ID/g	0.201 % ID/g	0.107 % ID/g	0.416 % ID/g	4.01 % ID/g	Drug uptake [33]: 0.471 % ID/g; Drug uptake [34]: 0.222 % ID/g; Drug uptake [37]: 0.352 % ID/g; Drug uptake [39]: 0.069 % ID/g
